Many of the other results were omitted from the sample, so hits are more common in it than they were.
IDH1 R132H inh – IDH1 R132H (human) inhibition. O75874. IDH1 R132H reductase, diaphorase/resazurin fluorescence, 60 min. inhibition, % at 10 µM. 70,000 tested, 0.18% active. AID 624101; in the data active means inhibition above about 34%; inconclusive means no clear call, values can overlap the other calls; inactive means below about 11%;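 further: 0% = DMSO and 100% = no enzyme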
Target sequence (O75874 whole entry R132H): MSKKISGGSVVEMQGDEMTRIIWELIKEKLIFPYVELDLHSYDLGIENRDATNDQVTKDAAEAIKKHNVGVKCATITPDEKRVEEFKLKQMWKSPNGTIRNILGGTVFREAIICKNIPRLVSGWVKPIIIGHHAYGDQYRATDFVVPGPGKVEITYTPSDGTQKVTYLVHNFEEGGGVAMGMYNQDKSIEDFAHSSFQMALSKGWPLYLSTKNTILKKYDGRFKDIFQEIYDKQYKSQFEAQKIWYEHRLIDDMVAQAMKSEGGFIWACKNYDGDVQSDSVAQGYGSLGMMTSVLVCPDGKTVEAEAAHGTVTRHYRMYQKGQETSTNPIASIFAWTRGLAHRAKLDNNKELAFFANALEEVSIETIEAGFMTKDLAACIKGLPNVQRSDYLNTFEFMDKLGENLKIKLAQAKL
T cruzi growth-1 – T. cruzi proliferation inhibition | T. cruzi beta-gal in NIH3T3, GalScreen luminescence, 90 h | 77,000 tested, 5.9% active | inhibition, % at 8.34 µM | AID 624255;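 active means mean inhibition above about 93%, with at least 55% of replicates each passing it, limit read from the data, passing the limit was not always enough; inconclusive means only one of those two conditions holds; inactive means neither condition holds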
KDM4C inh – KDM4C (human) demethylase inhibition; inhibition, % at 12.5 µM; Q9H3R0; AID 720574; GST-KDM4C 2-372, H3K9me3 peptide, LANCE TR-FRET; 96,000 tested, 0.15% active;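 active means mean replicate inhibition above about 25%, with at least 55% of replicates also reaching it, limit read from the data, passing the limit was not always enough; inconclusive means only one of those two conditions met; inactive means neither condition met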
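reagent = H3K9me3 peptide substrate, Fe(II), 2-oxoglutarate | system = GST-tagged GASC-1 (JMJD2C) catalytic fragment, aa 2-372 | amount = enzyme final amount 10 nM | read-out = Fall in 671/618 emission ratio as inhibition | medium = HEPES buffer, pH 7.5, plus ascorbate | schedule = 30 min reaction, 60 min detection, RT | measured by = LANCE TR-FRET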
T cruzi growth-2 – blocks T. cruzi growth in NIH3T3 host cells | T. cruzi beta-gal in NIH3T3, GalScreen luminescence, 90 h | shares compounds with T cruzi growth-1 | AID 651739 | inhibition, % at 8.35 µM | 5,600 tested, 72% active;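 active means mean replicate inhibition above about 95% and at least 55% of replicates individually reaching it, limit read from the data; inconclusive means only one of the two criteria is met; inactive means neither criterion is met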
T cruzi growth-3 – inhibitors of T. cruzi proliferation | shares compounds with T cruzi growth-1 | T. cruzi beta-gal in NIH3T3, GalScreen luminescence, 90 h | inhibition, % at 2.09 µM | 5,600 tested, 21% active | AID 651740;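 active means mean inhibition above about 95%, with at least 55% of replicates also reaching it, limit read from the data; inconclusive means meets just one of the two conditions; inactive means meets neither condition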;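 further: plate controls were neutral control median for no effect and positive control median for full effect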
NIH3T3 tox – kills mouse NIH/3T3 fibroblasts; NIH/3T3 viability, CellTiter-Glo ATP luminescence, 90 h; 5,600 tested, 14% active; cytotoxicity (signal decrease), % at 8.35 µM; shares compounds with T cruzi growth-1;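 active means mean signal decrease across replicates above about 35% based on untreated-well scatter, with enough replicates individually passing, limit read from the data; inconclusive means no rule stated though some were filed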;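 further: 0% = median of neutral control wells and 100% = median of positive control wells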
NIH3T3 tox 2 – cytotoxicity in mouse NIH/3T3 fibroblasts. shares compounds with T cruzi growth-1. NIH/3T3 viability, CellTiter-Glo ATP luminescence, 90 h. inhibition, % at 24.9 µM. 5,600 tested, 56% active. AID 651744;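 active means mean loss of cell viability signal at or above a set limit, and enough replicates individually reaching it; inconclusive means meets only the mean limit or only the replicate share; inactive means meets neither condition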;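 further: 0% = median of neutral control wells and 100% = median of positive control wells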
Starred values were filed as active, the others as inactive; u = inconclusive; x = no result shown.

SMILES	IDH1 R132H inh	T cruzi growth-1	KDM4C inh	T cruzi growth-2	T cruzi growth-3	NIH3T3 tox	NIH3T3 tox 2
C[C@H](CO)N1C[C@H](C)[C@H](CN(C)Cc2ccc3c(c2)OCO3)OCCCC[C@H](C)Oc2ccc(NC(=O)Nc3cccc4ccccc34)cc2C1=O	x	107*	-3	104*	97*	23	45*
Cn1nnnc1SCC(=O)c1ccc(O)c(O)c1	-1	x	x	x	x	x	x
O=C(CCCCCCC(=O)Nc1ccccc1O)N/N=C/c1cc(O)ccc1[N+](=O)[O-]	1	x	x	x	x	x	x
C[C@@H]1CCCCO[C@H](CN(C)S(=O)(=O)c2ccc(Cl)cc2)[C@H](C)CN([C@@H](C)CO)C(=O)c2cc(NC(=O)Nc3cccc4ccccc34)ccc2O1	1	101*	-1	109*	104*	2	11
CC(C)c1ccc(NC(=O)C[C@H]2CC[C@H]3[C@@H](COc4ccc(NC(=O)Nc5ccc(F)c(F)c5)cc4C(=O)N3C)O2)cc1	x	100*	x	103*	78	21	u
COc1cccc(S(=O)(=O)N(C)C[C@H]2OCc3cn(nn3)CCCC(=O)N([C@H](C)CO)C[C@@H]2C)c1	x	u	1	17	21	10	-5
C[C@@H]1CCCCO[C@@H](CN(C)C(=O)Nc2ccc(C(F)(F)F)cc2)[C@@H](C)CN([C@H](C)CO)C(=O)c2cc(NC(=O)CCC(F)(F)F)ccc2O1	x	63	-1	x	x	x	x
COc1ccc(C#Cc2ccc([C@H]3[C@H](CO)N4CCCCN(C(=O)Nc5ccccc5)C[C@@H]34)cc2)cc1	x	72	-6	x	x	x	x
Cc1ccc(Cn2nc(C)c(NC(=O)c3nc4ncccn4n3)c2C)cc1	0	x	x	x	x	x	x
O=[N+]([O-])c1ccc2nc(CSc3ncnc4ccccc34)[nH]c2c1	1	x	x	x	x	x	x
C[C@H](CO)N1C[C@H](C)[C@@H](CN(C)C(=O)Nc2ccc(C(F)(F)F)cc2)OCCCC[C@H](C)Oc2ccc(NC(=O)CCC(F)(F)F)cc2C1=O	x	101*	-1	108*	89	-8	24
C[C@H]1CN([C@@H](C)CO)C(=O)c2c(c3ccccc3n2C)-c2ccccc2CO[C@H]1CN(C)S(=O)(=O)c1ccccc1C#N	0	107*	0	91	76	u	85*
N#C[C@@H]1[C@H](c2ccc(C#Cc3cccc(F)c3)cc2)[C@@H](CO)N1C(=O)C1CC1	x	u	0	101*	95	3	71*
C[C@@H]1CCCCO[C@@H](CN(C)S(=O)(=O)c2ccccc2)[C@H](C)CN([C@@H](C)CO)C(=O)c2cc(NS(=O)(=O)c3ccc(F)cc3)ccc2O1	0	63	-1	x	x	x	x
Cc1cccc(S(=O)(=O)N2CCCCN3[C@H](C2)[C@@H](c2ccc(-c4ccccc4)cc2)[C@@H]3CO)c1	x	77	x	x	x	x	x
CCNC(=O)C[C@@H]1CC[C@@H]2[C@H](COc3ccc(NC(=O)Cc4ccccc4)cc3C(=O)N2C)O1	x	11	3	x	x	x	x
C[C@H]1CN([C@@H](C)CO)S(=O)(=O)c2ccc(C3=CCCC3)cc2O[C@H]1CN(C)S(=O)(=O)c1ccc(F)cc1	-28	121*	0	106*	90	16	1
CC(C)CC#Cc1ccc2c(c1)O[C@H](CN(C)CC1CCOCC1)[C@H](C)CN([C@H](C)CO)S2(=O)=O	x	u	3	108*	85	22	105*
Cc1cc(C)c(OCC(=O)Nc2cccc(NC(=O)c3ccccc3C)c2)c(Br)c1	0	x	x	x	x	x	x
C[C@@H]1CN([C@@H](C)CO)C(=O)c2cc(NC(=O)C3CCCCC3)ccc2O[C@@H]1CN(C)Cc1ccc(Cl)c(Cl)c1	1	u	1	103*	95	12	39*
C[C@H]1CN([C@@H](C)CO)S(=O)(=O)c2ccc(/C=C/c3ccccc3)cc2O[C@H]1CN(C)C(=O)c1ccc2c(c1)OCO2	0	u	-2	103*	93	33	u
CC1(C)CC(=O)c2c(O)cc(OCC(=O)c3ccccc3)cc2O1	1	x	x	x	x	x	x
O=S(=O)(c1ccccc1)N1C[C@@H]2[C@H](c3ccccc31)[C@@H](CO)N2Cc1ccc2c(c1)OCO2	x	79	-3	x	x	x	x

Bioassay records as filed in PubChem BioAssay.
